Screening results as filed in PubChem BioAssay.
The list is not random: actives were taken first. Their share in the collection is about 3.5%.
RGS4 block: human RGS4 inhibition | P49798 | HEK293 M3R/RGS4 inducible, Fluo-4 calcium flux; active compounds read high; triggered by carbachol at its EC20 | 310,000 compounds, 0.45% hits | B-score at 10 µM;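 active = B-score, a plate-corrected calcium signal, over three deviations above library mean, with baseline fluorescence within five deviations of library mean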;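 note: RGS4 expression induced by doxycycline in cells with stable M3 receptor; B-score is computed from the integrated fluorescence ratio over baseline after carbachol; higher B-score means a larger calcium signal and so more RGS4 inhibition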
Target sequence (P49798 whole entry, looked up): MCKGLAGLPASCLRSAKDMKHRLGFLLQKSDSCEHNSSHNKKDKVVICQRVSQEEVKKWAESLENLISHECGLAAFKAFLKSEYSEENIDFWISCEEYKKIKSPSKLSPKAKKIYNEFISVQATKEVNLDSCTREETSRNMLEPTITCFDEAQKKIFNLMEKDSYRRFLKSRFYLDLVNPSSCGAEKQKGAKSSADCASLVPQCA
MrgX1 antag: antagonists of human MrgX1 receptor. AID 588676. MRGX1-HEK293 calcium flux, Fluo-4, BAM8-22 antagonism; active compounds read low. B-score at 10 µM. 310,000 compounds, 1.3% hits;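 active = calcium-response B-score plate-corrected more than 3 library SD below zero, starting fluorescence within 5 deviations, no agonist response on first addition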;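 note: peak minus trough fluorescence over baseline after final BAM8-22 challenge near maximal dose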
Target sequence (Q96LB2 whole entry, looked up): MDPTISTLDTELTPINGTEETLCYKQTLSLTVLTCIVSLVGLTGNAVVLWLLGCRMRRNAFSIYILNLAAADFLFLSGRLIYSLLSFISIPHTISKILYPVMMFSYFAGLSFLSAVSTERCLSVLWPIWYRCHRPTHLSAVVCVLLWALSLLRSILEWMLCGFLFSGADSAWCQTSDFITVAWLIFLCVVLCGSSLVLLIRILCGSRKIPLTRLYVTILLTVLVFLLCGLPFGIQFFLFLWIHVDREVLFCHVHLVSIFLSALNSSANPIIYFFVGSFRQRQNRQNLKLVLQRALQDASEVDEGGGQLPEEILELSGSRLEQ
MrgX1 PAM: allosterically activates human MrgX1 receptor signaling; B-score at 10 µM; MrgX1-HEK293, Fluo-4 calcium flux, FDSS; active compounds read high; 310,000 compounds, 0.63% hits; AID 588675; Q96LB2;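 active = plate-corrected calcium response at least 3 library SD above typical, normal starting fluorescence, not activating the receptor alone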;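 note: compound read alongside a low EC10 to EC30 dose of BAM8-22 agonist; peak minus trough fluorescence over baseline measured at the second addition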
RGS4 act: potentiators or activators of RGS4 | HEK293 M3R/inducible RGS4, carbachol calcium flux Fluo4; active compounds read low | B-score at 10 µM | 310,000 compounds, 0.92% hits;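 active = B-score of the integrated calcium signal more than 4 SD below the library mean, with starting fluorescence not abnormally high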;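 note: negative B-score means reduced calcium response which marks RGS4 activation or potentiation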
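Material: M3R-expressing HEK293 line, RGS4 induced by doxycycline | Schedule: Overnight RGS4 induction, 30 min dye load 37 °C, 20 min compound RT | Measured by: Fluo4 fluorescence kinetic imaging of calcium | Read-out: Integrated calcium ratio converted to B score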
MrgX1 ag: agonists of human MrgX1 receptor. 310,000 compounds, 0.44% hits. B-score at 10 µM. AID 588627. Q96LB2. MrgX1-HEK293 cells, Fluo-4 calcium fluorescence, agonist mode; active compounds read high;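 active = calcium response B-score plate-corrected fluorescence ratio at least 3 library SD, with starting fluorescence B-score inside 5 SD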
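Material: MrgX1-expressing HEK293 cells; input: 15,000 cells per well; doses: test compound given as first of three sequential additions; schedule: overnight plating before 1 h dye loading; technique: Fluo-4 NW calcium-flux fluorescence, kinetic read; evaluation: baseline-normalised fluorescence change ratio, B-scored; control set: plate-wise positive and negative controls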
RGS4 inh valid: RGS4 inhibitor validation. shares compounds with RGS4 block. HEK293 M3R/RGS4, carbachol calcium Fluo-4 fluorescence; carbachol added at its EC20; 0 = buffer wells, 100 = carbachol control. calcium response, % at 10 µM. 1,700 compounds, 65% hits. AID 492999;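 active = duplicate-averaged calcium response above the buffer-only control mean plus 5 SD of those controls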;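 note: integrated fluorescence ratio F max minus min over baseline F0; higher response in RGS4-induced cells means RGS4 inhibition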
M3R Ca ctr: counter-screen for RGS4 inhibitors: effect in non-induced cells | shares compounds with RGS4 block | HEK293 M3R non-induced, carbachol calcium Fluo-4; submaximal (EC20) carbachol stimulus; buffer wells 0%, carbachol control wells 100% | activity (percent), % at 10 µM | 1,900 compounds, 20% hits; call rule not given here;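 note: RGS4 induction absent so cells express M3R without RGS4; higher means more calcium signal and flags a non-specific hit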
RGS4 inh ctr2: second counter-screen for RGS4 inhibitors: non-induced cells without carbachol | shares compounds with RGS4 block | HEK293 M3R/RGS4 non-induced, Fluo-4 calcium, no carbachol; normalised: buffer wells 0%, carbachol wells 100% | calcium response (agonist-mode artifact), % at 10 µM | 1,900 compounds, 22% hits;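 active = duplicate-averaged calcium rise in uninduced cells above buffer wells' mean plus 5 SD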
Each line names hits and unclear results; the compound was inactive in the other large screens (follow-up assays come after a bar, where shown).

CCN1C(=O)NC(=O)/C(=C\c2cn(CC(=O)N3CCCC3)c3ccccc23)C1=O	none
COc1ccc(N2C(=O)/C(=C/c3ccc(C)o3)C(=O)NC2=S)cc1	none (no result: MrgX1 antag, MrgX1 PAM, MrgX1 ag) | M3R Ca ctr 33% | RGS4 inh ctr2 12%
COc1cc(/C=C/[N+](=O)[O-])ccc1OC(=O)c1cccnc1	RGS4 block 49 | RGS4 inh valid 113% | M3R Ca ctr 45% | RGS4 inh ctr2 26%
Fc1cccc(C2NCc3ccccc3-n3cccc32)c1 (stereo not given)	none
CCOC(C(=O)OCCCN(CC)CC)(c1ccccc1)c1ccccc1	none
CN1CCN(Cc2ccc3ccccc3c2)CC1	none
CCOC(=O)c1c(C=O)c2ccccc2n1Cc1ccccc1	none
COc1ccc(NC2=NCCCS2)cc1OC	none
Cc1ccc(/C=C2\C(=O)NC(=S)N(c3cccc(F)c3)C2=O)o1	RGS4 block 16 | RGS4 inh valid 34% | M3R Ca ctr inactive | RGS4 inh ctr2 inactive
Cn1cc(C(=O)N2CCCCC2)c2ccccc21	none
O=C1NC(=O)C(=Cc2coc3ccc(O)cc3c2=O)C(=O)N1	RGS4 block 5.3 | RGS4 inh valid 8.5% | M3R Ca ctr inactive | RGS4 inh ctr2 inactive
COC[C@]12CN(C)C3C4[C@H](OC)[C@H]1C3([C@@H](OC)C[C@H]2O)[C@@H]1C[C@@]2(O)[C@H](OC(=O)c3ccccc3)[C@@H]1[C@]4(OC(C)=O)[C@@H](O)[C@@H]2OC	none
C[N+]1(C)[C@@H]2CC[C@H]1CC(OC(=O)C(CO)c1ccccc1)C2 (stereo not given in full)	none
Cc1ccc(/C=C2\C(=O)NC(=O)N(CCc3ccc(F)cc3)C2=O)o1	none | M3R Ca ctr inactive | RGS4 inh ctr2 8.5%
CC(N)C(=O)OC(C)(C)Cc1ccc(Cl)cc1 (stereo not given)	none (no result: RGS4 block, RGS4 act)
O=C1NC(=O)N(Cc2ccccc2)C(=O)/C1=C\C=C\c1ccco1	RGS4 block 5.5, MrgX1 ag 28 | RGS4 inh valid 19% | M3R Ca ctr inactive | RGS4 inh ctr2 15%
Nc1c(C(=O)NCc2ccco2)c2nc3ccccc3nc2n1CCN1CCCCC1	none | RGS4 inh valid inactive | M3R Ca ctr inactive | RGS4 inh ctr2 12%
O=C1NC(=O)N(Cc2ccco2)C(=O)/C1=C/C=C/c1ccco1	RGS4 block 5.4, MrgX1 ag 36 | RGS4 inh valid inactive | M3R Ca ctr inactive | RGS4 inh ctr2 inactive
C=CCN1C(=O)/C(=C/c2ccc(Br)s2)C(=O)NC1=S	RGS4 block 11, MrgX1 antag -5.6 | RGS4 inh valid 5.0% | M3R Ca ctr inactive | RGS4 inh ctr2 inactive
O=C(Cn1ncn2c(cc3cc(F)ccc32)c1=O)N1CCC2(CC1)OCCO2	none
CC(C)CN(CC(C)C)c1ccc(C=C2C(=O)NC(=S)NC2=O)cc1[N+](=O)[O-]	none
Cc1ccccc1NP(=O)(Oc1ccccc1F)Oc1ccccc1F	RGS4 act -7.5 | RGS4 inh valid inactive | M3R Ca ctr inactive | RGS4 inh ctr2 inactive
CCN(CC)c1ccc(C=C2C(=O)NC(=S)NC2=O)cc1	RGS4 block 36 | RGS4 inh valid 56% | M3R Ca ctr 30% | RGS4 inh ctr2 inactive
C=C1C(=O)O[C@@H]2C[C@@H](C)[C@@H]3C=CC(=O)[C@@]3(C)[C@@H](OC(=O)CC(=O)O[C@H]3[C@@H]4C(=C)C(=O)O[C@@H]4C[C@@H](C)[C@@H]4C=CC(=O)[C@]43C)[C@H]12	MrgX1 antag -5.3 | M3R Ca ctr inactive | RGS4 inh ctr2 11%
CN1C(=O)/C(=C/c2ccc(Cl)s2)C(=O)NC1=S	RGS4 block 9.9 | RGS4 inh valid 5.5% | M3R Ca ctr inactive | RGS4 inh ctr2 inactive
O=C1NC(=O)N(Cc2ccc(F)cc2)C(=O)/C1=C/c1cccs1	RGS4 block 30 | RGS4 inh valid 15% | M3R Ca ctr inactive | RGS4 inh ctr2 inactive
